The results in this text go back to BindingDB's records for doi:10.1021/jm950541c (Georgia Institute of Technology, 1996).

The assay has as its target T1, Calpain-2 catalytic subunit (Homo sapiens, UniProt P17655).
T1 sequence (P17655 whole entry): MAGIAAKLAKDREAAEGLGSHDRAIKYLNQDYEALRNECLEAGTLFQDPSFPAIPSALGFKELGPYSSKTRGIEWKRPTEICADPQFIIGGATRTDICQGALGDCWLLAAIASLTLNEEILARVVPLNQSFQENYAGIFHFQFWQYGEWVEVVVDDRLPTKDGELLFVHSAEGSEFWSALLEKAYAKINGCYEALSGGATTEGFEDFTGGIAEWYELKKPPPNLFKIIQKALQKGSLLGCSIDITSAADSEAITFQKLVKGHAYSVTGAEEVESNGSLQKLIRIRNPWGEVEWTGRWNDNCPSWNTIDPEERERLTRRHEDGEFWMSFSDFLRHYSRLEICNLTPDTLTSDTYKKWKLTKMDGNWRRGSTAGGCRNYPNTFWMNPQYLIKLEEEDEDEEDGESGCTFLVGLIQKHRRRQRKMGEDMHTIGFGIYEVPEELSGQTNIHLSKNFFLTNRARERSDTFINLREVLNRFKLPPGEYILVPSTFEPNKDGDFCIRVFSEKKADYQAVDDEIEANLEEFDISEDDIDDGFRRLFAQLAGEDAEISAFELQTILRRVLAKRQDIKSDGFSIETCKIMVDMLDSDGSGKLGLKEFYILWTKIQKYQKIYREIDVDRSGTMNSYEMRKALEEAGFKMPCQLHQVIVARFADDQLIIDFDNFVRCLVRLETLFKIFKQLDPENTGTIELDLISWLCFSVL
In words: Compound was evaluated for the inhibition of Cysteine protease Calpain 2. In outline: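 Calpain assay in 25 mM Tris, pH 8.0, with 10 mM CaCl₂ and 5% DMSO. Suc-Leu-AMC hydrolysis was read as initial velocity (t = 30-60 s) after a 30 s delay, at room temperature. Five or more inhibitor concentrations (not above 2 × K_obs) were used at two fixed substrate levels. Ki came from Dixon plots (1/v vs I) averaged over triplicates.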

As a reminder, the Ki is a measure of affinity in units of concentration, obtained from inhibition or displacement. A low value points to tighter binding. Molecule `CCC(NC(=O)C(CC(C)C)NC(=O)OCc1ccccc1)C(=O)C(=O)NCC(O)c1cccc(C(F)(F)F)c1` (stereo not drawn) [(1-{1-[2-Hydroxy-2-(3-trifluoromethyl-phenyl)-ethylaminooxalyl]-propylcarbamoyl}-3-methyl-butyl)-carbamic acid benzyl ester] gave a Ki of 180 nM.

For `CCC(NC(=O)C(CC(C)C)NC(=O)OCc1ccccc1)C(=O)C(=O)NCC(O)c1ccc(Oc2ccccc2)cc1` (stereo not drawn) [(1-{1-[2-Hydroxy-2-(4-phenoxy-phenyl)-ethylaminooxalyl]-propylcarbamoyl}-3-methyl-butyl)-carbamic acid benzyl ester], the Ki came out at 290 nM.

Molecule `CCC(NC(=O)C(CC(C)C)NC(=O)OCc1ccccc1)C(=O)C(=O)NCCc1cccn1C` (stereo not drawn) [(3-Methyl-1-{1-[2-(1-methyl-1H-pyrrol-2-yl)-ethylaminooxalyl]-propylcarbamoyl}-butyl)-carbamic acid benzyl ester] gave a Ki of 76 nM.

`CCNC(=O)C(=O)C(CC)NC(=O)C(CC(C)C)NC(=O)c1ccco1` (stereo not drawn) [Furan-2-carboxylic acid [1-(1-ethylaminooxalyl-propylcarbamoyl)-3-methyl-butyl]-amide] yielded a Ki of 580 nM.

`CCNC(=O)C(=O)C(CC)NC(=O)C(CC(C)C)NC(=O)c1nccc2ccccc12` (stereo not drawn) [Isoquinoline-1-carboxylic acid [1-(1-ethylaminooxalyl-propylcarbamoyl)-3-methyl-butyl]-amide]: the Ki stood at 110 nM.

`CCNC(=O)C(=O)C(CC)NC(=O)C(CC(C)C)NC(=O)N1CCOCC1` (stereo not drawn) [Morpholine-4-carboxylic acid [1-(1-ethylaminooxalyl-propylcarbamoyl)-3-methyl-butyl]-amide] yielded a Ki of 9900 nM.

For the molecule `CCNC(=O)C(=O)C(CC)NC(=O)C(CC(C)C)NC(=O)c1cccnc1` (stereo not drawn) [N-[1-(1-Ethylaminooxalyl-propylcarbamoyl)-3-methyl-butyl]-nicotinamide], the affinity, expressed as Ki, was 830 nM.

In turn, `CCNC(=O)C(=O)C(CC)NC(=O)C(CC(C)C)NC(=O)c1cnccn1` (stereo not drawn) [Pyrazine-2-carboxylic acid [1-(1-ethylaminooxalyl-propylcarbamoyl)-3-methyl-butyl]-amide] returned a Ki of 480 nM.

With `CCNC(=O)C(=O)C(CC)NC(=O)C(CC(C)C)NC(=O)c1ccc2ccccc2n1` (stereo not drawn) [Quinoline-2-carboxylic acid [1-(1-ethylaminooxalyl-propylcarbamoyl)-3-methyl-butyl]-amide], affinity was put at a Ki of 300 nM.

`CNC(=O)C(=O)C(Cc1ccccc1)NC(=O)C(CC(C)C)NC(=O)OCc1ccccc1` (stereo not drawn) [[1-(1-Benzyl-2-methylcarbamoyl-2-oxo-ethylcarbamoyl)-3-methyl-butyl]-carbamic acid benzyl ester] yielded a Ki of 150 nM.

Molecule `CC(C)CC(NC(=O)OCc1ccccc1)C(=O)NC(Cc1ccccc1)C(=O)C(=O)NCCNC(=O)CCCC[C@@H]1SC[C@@H]2NC(=O)N[C@@H]21` (stereo partly drawn) [[1-(1-Benzyl-2-oxo-2-{2-[5-((3aR,6S,6aS)-2-oxo-hexahydro-thieno[3,4-d]imidazol-6-yl)-pentanoylamino]-ethylcarbamoyl}-ethylcarbamoyl)-3-methyl-butyl]-carbamic acid benzyl ester] yielded an inhibitory constant (Ki) of 160 nM.

Regarding `CC(C)CC(NC(=O)OCc1ccccc1)C(=O)NC(Cc1ccccc1)C(=O)C(=O)NCC(O)c1cccc(Oc2ccc(Cl)c(Cl)c2)c1` (stereo not drawn) [[1-(1-Benzyl-2-{2-[3-(3,4-dichloro-phenoxy)-phenyl]-2-hydroxy-ethylcarbamoyl}-2-oxo-ethylcarbamoyl)-3-methyl-butyl]-carbamic acid benzyl ester], the Ki came out at 120 nM.

In the case of `CC(C)CC(NC(=O)OCc1ccccc1)C(=O)NC(Cc1ccccc1)C(=O)C(=O)NCC(O)c1cccc(Oc2cccc(C(F)(F)F)c2)c1` (stereo not drawn) [[1-(1-Benzyl-2-{2-hydroxy-2-[3-(3-trifluoromethyl-phenoxy)-phenyl]-ethylcarbamoyl}-2-oxo-ethylcarbamoyl)-3-methyl-butyl]-carbamic acid benzyl ester], the Ki was determined as 450 nM.
